Results pooled from the literature.
Each line is one published result; the experiments were not run side by side.
Observed: enzyme activity
Mode: inhibitor
CDK2: Cyclin-dependent kinase 2 (CDK2, Homo sapiens, UniProt P24941)
CDK2 with cyclin A: Cyclin-dependent kinase 2, with cyclin A (CDK2, Homo sapiens, UniProt P24941)

Cn1cnc(Br)c1C1=CN(c2ncnc3[nH]cnc23)CCS1 has an inhibition of 20.5% (CDK2; radiometric; 50 nM).
CNc1cccc2cc(C(=O)Nc3ccc(C(=O)O)cc3)c(=O)[nH]c12 gave an inhibition of -0.24% (CDK2; 10 µM).
With CN1CC(Oc2cnc(C#N)cc2-c2ccn3nc(NC(=O)C4CC4)cc3c2)C1 the inhibition was -13% (Cyclin-dependent kinase 2, with cyclin E (CDK2, Homo sapiens, UniProt P24941); 1 µM).
CN(C)C1CCN(CC#Cc2nn(C3CCCC3)c3nc(NCc4ccccc4)ncc23)C1 (stereo not drawn) has an inhibition of 4% (CDK2 with cyclin A; FRET; 10 µM).
COc1cc(-c2cc(-c3ccc(N4CCNCC4)cc3)cnc2N)cc(OC)c1OC has an inhibition of 2% (CDK2 with cyclin A; 1 µM).
Cn1cncc1C1=CN(c2ncnc3[nH]cnc23)CCS1 has an inhibition of 12.6% (CDK2; radiometric; 50 nM).
For CC/C(=N\NC(=O)NCc1cccc(O)c1)c1ccc(O)c(C)c1O, the inhibition was -16.4% (Cyclin-dependent kinase 2, with cyclin E1 (CDK2, Homo sapiens, UniProt P24941); 0.1 µM).
O=C(CSc1nc2nccnc2c(=O)n1CCc1ccccc1)Nc1nccs1 gave an inhibition of 3% (Cyclin-dependent kinase 2, with cyclin O (CDK2, Homo sapiens, UniProt P24941); 10 µM).
With CN(c1ncccc1CNc1nc(Nc2ccc3c(c2)CC(=O)N3)ncc1C(F)(F)F)S(C)(=O)=O the inhibition was 94.4% (CDK2; 1 µM).
The inhibition of Nc1nc(Nc2ccc(S(N)(=O)=O)cc2)sc1C(=O)c1ccccc1[N+](=O)[O-] is reported as 95 to 96% (CDK2; 0.1 µM).
The inhibition of CCCS(=O)(=O)Nc1ccc(F)c(C(=O)c2c[nH]c3ncc(-c4ccc(Cl)cc4)cc23)c1F is reported as < 10% (CDK2 with cyclin A; 1 µM).
COc1cc2ncnc(Nc3ccc(Oc4ccccc4)c(C)c3C)c2cc1OC has an inhibition of 1% (CDK2 with cyclin A; 1 µM).
